Experimental findings from ChEMBL document CHEMBL1157565, “Discovery of 1-[3-(4-bromo-2-methyl-2h-pyrazol-3-yl)-4-methoxyphenyl]-3-(2,4-difluorophenyl)urea (nelotanserin) and related 5-hydroxytryptamine2A inverse agonists for the treatment of insomnia” (J Med Chem, 2010) are described below.

Calls of active or inactive are those of the source. The rule behind the calls is not given here.

Data set [1] is described as follows: Tmax in Wistar rat at 1.0 mg/kg, po. The format is ADME, organism-based. The arrangement: dose 1 mg/kg, route oral. Particulars: in vivo. A digest of the protocol: (§1)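 Male Wistar rats, fasted overnight, single oral dose in 80% Tween-80/20% water. Jugular vein blood sampled serially over 24 h ([…]); sodium-heparin plasma stored at -70 °C, quantified by HPLC/MS/MS (LLOQ 1 ng/mL, ULOQ 2000 ng/mL). n = 2-3 animals; noncompartmental analysis; values as mean ± SD.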

Data set [2] can be described thus: Half life in Wistar rat at 1.0 mg/kg, po. The format is ADME, organism-based. The arrangement: dose 1 mg/kg, route oral. The conditions noted are these: in vivo. A digest of the protocol:
as §1

Data set [3] addresses T1, 5-hydroxytryptamine receptor 2A (Homo sapiens, UniProt P28223). Nature of the data set: Activity at human 5HT2A receptor expressed in HEK293 cells assessed as [3H]inositol phosphate production by scintillation counting. The format is functional, cell-based. The procedure, abridged: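 HEK-293 cells transiently transfected with a mutated, constitutively active h5-HT2A receptor, labeled 18 h with […] [3H]myoinositol in serum- and myoinositol-free DMEM. Then 3 h at 37 °C in HBSS with LiCl (10 mM final), pargyline and compound. Lysis with ice-cold 0.1 M formic acid; total [3H]IP separated on AG1-X8 resin and counted by scintillation. Inverse-agonist pIC50.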

Data set [4] concerns Rattus norvegicus. Nature of the data set: Effect on behavioral activity in po dosed Sprague-Dawley rat assessed as reversal of DOI-induced inhibition of rearing behavior. The format is functional. A digest of the protocol:
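Adult male Sprague-Dawley rats dosed orally with compound 45 min before DOI (0.3 mg/kg), which lowers rearing. Fifteen minutes later, rearing recorded in photocell-monitored locomotor activity cages. A dose-response curve for reversal of DOI-induced rearing decrease yields an ED50.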

The target in data set [5] is T1, 5-hydroxytryptamine receptor 2A. In words: Displacement of [3H]DOI from human recombinant 5HT2A receptor expressed in HEK293 cells by scintillation counting. The format is cell-based. Particulars: in the assay text read “[125I]DOI” for “[3H]DOI”. The procedure, abridged:
(§2)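 Crude membranes (5-25 μg protein) from HEK293 cells stably expressing human 5-HT2A or 5-HT2C. Radioligand [125I]DOI at 0.5 nM final; 10 μM cold DOI defines nonspecific binding. Buffer 20 mM HEPES pH 7.4, 10 mM MgCl2; 1 h at room temperature. Eight concentrations (1 pM–10 μM), each in triplicate. Vacuum filtration on GF/C, Tris wash, scintillation counting; pKi.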

For data set [6], the system named is Rattus norvegicus. In words: Effect on behavioral activity in Wistar rat assessed as increase in non-rapid eye movement bout length at 1 mg/kg, po after 2 hrs. The format is functional, organism-based. More on the design: dose 1 mg/kg. The procedure, abridged: (§3)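 Male Wistar rats (300 ± 25 g) implanted for continuous EEG/EMG recording, 1 week recovery. Repeated-measures design: each rat received each treatment, including 80% Tween-80 vehicle, in random order by oral gavage. Non-REM sleep parameters scored hourly after dosing; at least five rats per compound.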

The target of data set [7] is T2, 5-hydroxytryptamine receptor 2C (Homo sapiens, UniProt P28335).
T2 sequence (P28335 whole entry): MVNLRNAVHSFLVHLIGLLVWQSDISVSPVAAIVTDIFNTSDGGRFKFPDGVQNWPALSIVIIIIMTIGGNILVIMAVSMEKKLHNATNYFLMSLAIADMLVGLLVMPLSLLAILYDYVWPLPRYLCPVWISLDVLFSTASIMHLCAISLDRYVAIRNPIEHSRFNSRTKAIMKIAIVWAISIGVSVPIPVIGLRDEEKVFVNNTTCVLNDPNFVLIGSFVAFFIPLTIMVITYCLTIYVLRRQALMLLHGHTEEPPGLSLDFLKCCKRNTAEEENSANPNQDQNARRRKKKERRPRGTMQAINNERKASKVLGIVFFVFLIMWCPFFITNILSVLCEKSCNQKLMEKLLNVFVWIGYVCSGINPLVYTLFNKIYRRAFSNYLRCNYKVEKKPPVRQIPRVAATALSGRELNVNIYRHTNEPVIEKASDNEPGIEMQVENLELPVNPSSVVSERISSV
In words: Displacement of [3H]DOI from human recombinant 5HT2C receptor expressed in HEK293 cells by scintillation counting. The format is cell-based. Particulars: in the assay text read “[125I]DOI” for “[3H]DOI”. The procedure, abridged: as §2
A general note: Loss of bound radioactivity is the signal in a displacement assay; it reports binding, not function.

A short description of data set [8]: Cmax in Wistar rat at 1.0 mg/kg, po. The conditions noted are these: in vivo. More on the design: dose 1 mg/kg, route oral. The format is ADME, organism-based. A digest of the protocol:
as §1

Data set [9] concerns Rattus norvegicus. Nature of the data set: Effect on behavioral activity in Wistar rat assessed as increase in non-rapid eye movement delta power at 1 mg/kg, po after 2 hrs. The format is functional, organism-based. The arrangement: dose 1 mg/kg. A digest of the protocol:
as §3

A short description of data set [10]: AUC (0 to infinity) in Wistar rat at 1.0 mg/kg, po. The format is ADME, organism-based. More on the design: time infinity, dose 1 mg/kg, route oral. The conditions noted are these: plasma. A digest of the protocol: as §1
Data set [11] can be described thus: Cmax in Wistar rat at 1.5 mg/kg, po. Particulars: in vivo. The format is ADME, organism-based. The arrangement: dose 1.5 mg/kg, route oral. The procedure, abridged: as §1
For data set [12], the system named is Rattus norvegicus. In words: Effect on behavioral activity in Wistar rat assessed as increase in non-rapid eye movement delta power at 1.4 mg/kg, po after 2 hrs. The format is functional, organism-based. More on the design: dose 1.4 mg/kg. A digest of the protocol:
as §3

A short description of data set [13]: Tmax in Wistar rat at 1.5 mg/kg, po. The format is ADME, organism-based. The arrangement: dose 1.5 mg/kg, route oral. The conditions noted are these: in vivo. A digest of the protocol: as §1
Data set [14] in a line: AUC (0 to infinity) in Wistar rat at 1.5 mg/kg, po. The format is ADME, organism-based. More on the design: time infinity, dose 1.5 mg/kg, route oral. The conditions noted are these: plasma. A digest of the protocol: as §1
Data set [15] addresses 5-hydroxytryptamine receptor 2A (Rattus norvegicus, UniProt P14842). In words: Displacement of [125I]DOI from rat recombinant 5HT2A receptor by scintillation counting.
Data set [16] can be described thus: Half life in Wistar rat at 1.5 mg/kg, po. The format is ADME, organism-based. The arrangement: dose 1.5 mg/kg, route oral. The conditions noted are these: in vivo. A digest of the protocol:
as §1

T1 sequence (P28223 whole entry): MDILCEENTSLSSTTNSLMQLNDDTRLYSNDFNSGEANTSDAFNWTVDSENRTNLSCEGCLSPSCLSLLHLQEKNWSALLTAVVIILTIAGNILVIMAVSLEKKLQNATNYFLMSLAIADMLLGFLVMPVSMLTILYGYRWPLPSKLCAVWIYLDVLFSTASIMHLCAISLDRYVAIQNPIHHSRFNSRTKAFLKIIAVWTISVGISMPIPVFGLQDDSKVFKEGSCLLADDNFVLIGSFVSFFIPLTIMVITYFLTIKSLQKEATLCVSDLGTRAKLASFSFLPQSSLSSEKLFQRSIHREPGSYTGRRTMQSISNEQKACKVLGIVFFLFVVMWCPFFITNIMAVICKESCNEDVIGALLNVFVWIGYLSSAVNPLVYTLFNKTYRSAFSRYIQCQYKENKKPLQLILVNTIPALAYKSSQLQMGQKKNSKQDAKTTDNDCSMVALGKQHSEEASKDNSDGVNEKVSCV
Chain of 5-hydroxytryptamine receptor 2A (Rattus norvegicus, UniProt P14842) (P14842 whole entry): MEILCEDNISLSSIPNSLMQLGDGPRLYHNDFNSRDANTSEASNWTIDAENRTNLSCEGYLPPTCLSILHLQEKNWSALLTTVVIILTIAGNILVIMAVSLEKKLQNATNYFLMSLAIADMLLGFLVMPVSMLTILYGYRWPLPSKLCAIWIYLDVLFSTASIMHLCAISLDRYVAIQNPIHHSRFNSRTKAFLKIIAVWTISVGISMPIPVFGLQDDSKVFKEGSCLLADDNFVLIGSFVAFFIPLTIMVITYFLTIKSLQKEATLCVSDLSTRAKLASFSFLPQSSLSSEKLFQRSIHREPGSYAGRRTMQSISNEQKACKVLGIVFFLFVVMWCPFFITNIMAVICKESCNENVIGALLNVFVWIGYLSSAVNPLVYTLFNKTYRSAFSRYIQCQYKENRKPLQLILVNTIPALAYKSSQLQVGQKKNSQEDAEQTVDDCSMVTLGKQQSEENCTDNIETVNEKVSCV

One may read the Tmax as the time from dosing to the highest level. As usually defined, the half-life is how long it takes for the measured level to halve. For orientation: ED50 means the dose that gives a 50% effect, or the effect in half of the subjects. Usually Ki stands for a measure of affinity in units of concentration, obtained from inhibition or displacement. What is called Cmax is the highest concentration seen after dosing. As a reminder, the AUC(0-inf) is the area under the concentration-time curve extrapolated to infinity. In the case of `COc1ccc(NC(=O)Nc2ccc(Cl)cc2)cc1-c1c(Br)cnn1C`, the Tmax in [1] amounted to 3 h. Moreover, the half-life in data set [2] was 3 h. For the same compound, the IC50 in data set [3] was 0.7 nM; in data set [3] (read-out: pIC50 (converted)), 0.794 nM. For the same compound, the ED50 in [4] is 0.5 mg/kg. The Ki in data set [5] is 0.501 nM; in [7], 10 nM. For the same compound, the outcome in data set [6] and in data set [9] was Active. Moreover, the peak level in data set [8] (Cmax) was 45 ng/mL. In data set [10], this compound had a total exposure AUC(0-inf) of 281 ng·h/mL.
The compound `COc1ccc(NC(=O)Nc2ccc(Cl)cc2)cc1-c1c(Cl)cnn1C` yielded a Cmax in data set [11] of 41 ng/mL. Further, the result in data set [12] was Active. In data set [13], the Tmax turned out to be 6 h. Moreover, in data set [3] (read-out: pIC50 (converted)), the IC50 was 0.501 nM. For the same compound, the 50% effective dose (ED50) in data set [4] was 0.7 mg/kg. In addition, the total exposure AUC(0-inf) in data set [14] came to 478 ng·h/mL. Also, the inhibition constant (Ki) in [5] is 0.158 nM; in [15] it was 2 nM; in data set [7] it was 10 nM. Also, the half-life in [16] is 5 h.
